ChEMBL document CHEMBL1142131, “Effect of anaerobic growth on quinolone lethality with Escherichia coli” (2007)
In brackets after ≈: the same amount, converted by molar mass. Activity calls are given as the source filed them. The rule behind the calls is not given here.

Columns and labels:
Escherichia coli [1] = test: Bactericidal activity against Escherichia coli DM4100 in saline; type: functional, organism-based
Escherichia coli [2] = test: Bactericidal activity against Escherichia coli DM4100 in anaerobic condition; type: functional, organism-based
How it was run: (§1)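 Mid-log aerobic cultures at 37°C were split into 2-ml portions in sealed tubes flushed with anaerobic gas (85% N2, 10% H2, 5% CO2). After 20 min, anaerobic quinolone solution was added and incubation continued 2 h under gas flow. Cells were diluted in ice-cold LB, plated aerobically on drug-free LB agar overnight at 37°C. Survival is CFU relative to CFU at drug addition.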

Escherichia coli [3] = test: Bactericidal activity against Escherichia coli DM4100 in aerobic condition; type: functional, organism-based
How it was run: (§2)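 Mid-log cells grown aerobically at 37°C in liquid medium, split into 2-ml portions and given quinolone for 2 h with shaking in air. Chloramphenicol 20 µg/ml was added 10 min before quinolone for the chloramphenicol arm. Cells were diluted in ice-cold LB and plated on drug-free LB agar overnight at 37°C aerobically. Read-out is CFU relative to CFU at time of quinolone addition.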

Escherichia coli [4] = test: Bactericidal activity against Escherichia coli DM4100 in the presence of chloramphenicol; type: functional, organism-based
How it was run: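 Aerobically growing mid-log cells at 37°C received chloramphenicol to 20 µg/ml 10 min before the quinolone. Treatment ran 2 h. Cells were diluted in ice-cold LB and plated aerobically on drug-free LB agar overnight at 37°C. Survival is CFU relative to CFU at quinolone addition. Replicate experiments were run.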

Escherichia coli [5] = test: Bacteriostatic activity against Escherichia coli DM4100 in anaerobic condition; type: functional
How it was run: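 MIC from 10^4 to 10^5 cells/ml in liquid medium with serial twofold quinolone dilutions. Incubated at 37°C in sealed tubes after 20 min flushing with anaerobic gas (85% N2, 10% H2, 5% CO2).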

Escherichia coli [6] = test: Bacteriostatic activity against Escherichia coli DM4100 in aerobic condition; type: functional
How it was run: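 MIC from 10^4 to 10^5 cells/ml in liquid medium with serial twofold quinolone dilutions. Incubated at 37°C with shaking, 2-ml cultures, aerobic.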

Escherichia coli [7] = test: Chromosome fragmentation in Escherichia coli DM4100 assessed as reduced lysate viscosity at 50 ug/ml after 2 hrs in aerobic condition; type: functional, organism-based
How it was run: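 Exponential aerobic cells were treated 2 h with drug, then gently lysed with lysozyme and nonionic detergents at 20°C for 2–3 min. Lysate twofold dilutions received pancreatic RNase 20 µg/ml, were heated at 80°C for 2 min, chilled on ice and brought to 20°C. Viscosity was measured by capillary viscometry.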

Escherichia coli [8] = test: Bactericidal activity in Escherichia coli KD2329 with gyrA-par C resistant mutation; type: functional, organism-based; how it was run: as §2
Escherichia coli [9] = test: Bactericidal activity in Escherichia coli KD1373 containing parC resistance mutation in aerobic condition; type: functional, organism-based; how it was run: as §2
Escherichia coli [10] = test: Bactericidal activity in Escherichia coli KD1373 containing parC resistance mutation in anaerobic condition; type: functional, organism-based; how it was run: as §1
Escherichia coli [11] = test: Bactericidal activity in Escherichia coli KD1373 containing parC resistance mutation in presence of chloramphenicol; type: functional, organism-based; how it was run: as §2
Escherichia coli [12] = test: Bactericidal activity in Escherichia coli KD1373 containing parC mutation in anerobic condition; type: functional, organism-based; how it was run: as §1
Escherichia coli [13] = test: Bactericidal activity in Escherichia coli KD2750 containing gyrA resistant mutation in anerobic condition; type: functional, organism-based; how it was run: as §1
Escherichia coli [14] = test: Bactericidal activity in Escherichia coli KD2329 containing gyrA-parC mutation; type: functional, organism-based; how it was run: as §2

For `O=C(O)c1cn(C2CC2)c2cc(N3CCNCC3)c(F)cc2c1=O`, the Activity (Escherichia coli [1]) was “Active”, the Activity (Escherichia coli [2]) was “Active” and the Activity (Escherichia coli [3]) was “Active”. For the same molecule, the Activity (Escherichia coli [4]) was “Active”.
For `CCn1cc(C(=O)O)c(=O)c2ccc(C)nc21` [NALIDIXIC ACID], the Activity (Escherichia coli [1]) was “inactive”, the Activity (Escherichia coli [2]) was “inactive” and the MIC (Escherichia coli [5]) was 5 µg/mL (≈ 21.5 µM). The MIC (Escherichia coli [6]) was 5 µg/mL (≈ 21.5 µM), the Activity (Escherichia coli [3]) was “Active” and the Activity (Escherichia coli [7]) was “Active”. For the same molecule, the Activity (Escherichia coli [4]) was “inactive”.
`CCN1CCN(c2c(F)cc3c(=O)c(C(=O)O)cn(C4CC4)c3c2OC)CC1` was tested, and the Activity (Escherichia coli [8]) was “inactive”, the Activity (Escherichia coli [9]) was “Active” and the Activity (Escherichia coli [2]) was “Active”. For the same molecule, the MIC (Escherichia coli [5]) was 0.08 µg/mL (≈ 0.205 µM), the MIC (Escherichia coli [6]) was 0.08 µg/mL (≈ 0.205 µM) and the Activity (Escherichia coli [10]) was “Active”. The Activity (Escherichia coli [3]) was “Active”, the Activity (Escherichia coli [4]) was “Active” and the Activity (Escherichia coli [11]) was “Active”.
`CCn1cc(C(=O)O)c(=O)c2cc(F)c(N3CCNCC3)cc21` [NORFLOXACIN] was tested, and the Activity (Escherichia coli [12]) was “Active”, the Activity (Escherichia coli [1]) was “Active” and the Activity (Escherichia coli [2]) was “Active”. For the same molecule, the MIC (Escherichia coli [5]) was 0.075 µg/mL (≈ 0.235 µM), the Activity (Escherichia coli [13]) was “Active” and the MIC (Escherichia coli [6]) was 0.075 µg/mL (≈ 0.235 µM). For the same molecule, the Activity (Escherichia coli [14]) was “inactive”, the Activity (Escherichia coli [3]) was “Active” and the Activity (Escherichia coli [4]) was “inactive”.
